# Compound activity (PubChem BioAssay)
# Shown are actives, neighbours in structure and some others; about 3.7% of the full set was active somewhere.
# proCasp7 act = counter-screen for procaspase-3 activators: activators of human procaspase-7; P55210; recombinant procaspase-7, Ac-DEVD-pNA absorbance 405 nm; D23A/D198A/D206A triple mutant, cannot self-cleave; scale: DMSO 0, 5 µM enzyme 100; activation, % at 8.5 µM; 330,000 tested, 0.093% active; AID 463210;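 active = percent activation above the screen-wide mean plus 3 SD, cut at about 25% in these data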
# Target sequence (P55210 whole entry D23A/D198A/D206A): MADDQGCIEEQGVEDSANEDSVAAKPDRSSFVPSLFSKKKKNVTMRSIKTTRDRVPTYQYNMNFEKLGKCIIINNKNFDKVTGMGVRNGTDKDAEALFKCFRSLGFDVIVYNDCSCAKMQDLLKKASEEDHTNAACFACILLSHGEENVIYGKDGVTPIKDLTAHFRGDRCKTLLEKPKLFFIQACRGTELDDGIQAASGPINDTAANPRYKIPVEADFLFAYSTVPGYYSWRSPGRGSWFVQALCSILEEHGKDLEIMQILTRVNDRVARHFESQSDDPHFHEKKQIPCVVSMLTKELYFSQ
#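 buffer or medium = Zinc-free HEPES/NaCl buffer, pH 7.4 | material = Procaspase-7 triple mutant (PC-7 D3A) | input = 2 µM procaspase-7 mutant as dispensed | signal = Epi-absorbance of released pNA at 405 nm, two timepoints | timing = 1 h preincubation, 2 h reaction | replicates = singlicate compound testing | evaluation = % activation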
# procasp3 activ = activates human procaspase-3. P42574. recombinant procaspase-3 D3A, Ac-DEVD-pNA absorbance 405 nm. activation, % at 8.5 µM. 330,000 tested, 0.11% active;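 active = activation above the mean of all tested compounds plus 3 SD, cut at about 21% in these data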;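 also: 0% = DMSO alone and 100% = DMSO wells spiked with extra 5 µM PC-3 D3A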
# Target sequence (P42574 whole entry D9A/D28A/D175A): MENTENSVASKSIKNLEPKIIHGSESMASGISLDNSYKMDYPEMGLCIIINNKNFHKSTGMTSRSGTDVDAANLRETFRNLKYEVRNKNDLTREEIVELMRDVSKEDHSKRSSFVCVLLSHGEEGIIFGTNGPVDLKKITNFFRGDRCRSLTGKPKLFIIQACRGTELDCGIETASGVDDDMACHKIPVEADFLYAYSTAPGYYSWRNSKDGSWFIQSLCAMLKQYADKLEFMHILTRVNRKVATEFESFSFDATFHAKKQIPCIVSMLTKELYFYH
#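 Assay system – Procaspase-3 D3A mutant, all three cleavage aspartates alanine · Controls – DMSO-only low control, 5 µM PC-3 D3A high control · Schedule – 1 h compound preincubation, 2 h substrate hydrolysis at 25 °C · Signal – 405 nm absorbance of p-nitroaniline, reads at 0 and 120 min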
# NR3A LBD binder = modulates the human NR3A ligand-binding domain; NR3A LBD differential scanning fluorimetry, Tm shift; 0% = protein alone, 100% = glycine-bound protein; AID 1259313; 340,000 tested, 2.5% active; Tm shift relative to glycine control, % at 25 µM;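 active = melting temperature shift of at least 10% of the positive control shift, at one fixed dose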
# aDG glyco up = increases alpha dystroglycan glycosylation; Pro5-aDG cells, alpha-DG glycosylation AlphaScreen (IIH6); 0% Pro5, 100% B10-LARGE cell signal; activation, % at 10 µM; 360,000 tested, 0.22% active; AID 624168;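 active = activation of at least 8% versus controls, or a plate z-score of at least 8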;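 also: Pro5 are CHO cells carrying HIG-tagged alpha-DG that lacks glycosylation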
# MPTP inh = blocks calcium-induced mitochondrial swelling. inhibition, % at 10 µM. isolated mouse mitochondria, Ca2+ swelling absorbance, 30 min. AID 602449. 360,000 tested, 1.4% active;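 active = inhibition of 50% or more, scaled per plate between neutral and stimulator controls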;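 also: 0% = DMSO wells given calcium and 100% = 1 mM EGTA wells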
# The depositor's hits bear a star; . = not tested or not shown.
SMILES,proCasp7 act,procasp3 activ,NR3A LBD binder,aDG glyco up,MPTP inh
COc1ccccc1NC(=O)Nc1nc(CC(=O)Nc2cc(F)ccc2F)cs1,1,-1,21*,0,0
CS(=O)(=O)N(CC(=O)Nc1ccc(CC#N)cc1)c1ccc(C23CC4CC(CC(C4)C2)C3)cc1,-1,-4,26*,2,6
COc1cc(/C=C2\SC(=S)N(Nc3ncc(C(F)(F)F)cc3Cl)C2=O)ccc1O,-21,-27,14*,0,16
COCCN(C(=O)c1cc(S(=O)(=O)N2CCCCC2)ccc1Cl)c1c(N)n(CC(C)C)c(=O)[nH]c1=O,.,.,-1,0,0
CC1(c2ccc(Cl)cc2)NC(=O)N(CC(=O)N2CCCC2)C1=O (stereo unspecified),-4,15,11*,0,0
CC(C)C(c1nnnn1Cc1ccc2c(c1)OCO2)N1CCN(C)CC1 (stereo unspecified),-7,7,1,0,0
COc1ncnc2c1ncn2CCCNCc1ccc(C)o1,.,.,.,0,-1
CCCS(=O)(=O)NC(=O)C1(C)CCCN(C(=O)c2cc(-c3cccs3)oc2C)C1 (stereo unspecified),.,.,.,0,1
Nc1nc(-c2ccc(Cl)cc2)c(N=Nc2ccc(S(=O)(=O)N3CCOCC3)cc2)s1,1,-4,17*,-1,14
COc1ccc(NC(=S)N(CCC(C)C)C2CCN(C(C)C)CC2)cc1Cl,-26,-71,19*,0,0
Cc1nn(-c2ccccc2)c(/N=C/c2ccc(O)cc2)c1-c1ccccc1,11,1,26*,0,24
COc1cc2c(cc1NC(=O)c1cncc(Br)c1)oc1ccccc12,-68,0,24*,0,0
CCC(C(=O)NC1CCCC1)n1c(C2CC2)nc2ccccc21 (stereo unspecified),.,.,.,0,0
CCOc1ccc(NC(=O)Nc2ccc3nccnc3c2)cc1,-8,1,24*,0,-3
CCOC(=O)c1c(C)n(C)c2cc(-c3cccc(C(F)(F)F)c3)c(O)cc12,-3,-9,13*,0,1
COc1cc(C(C)=O)ccc1OCC(=O)NCc1ccccc1CN1CCCC1,.,.,.,0,-1
COc1ccc2nc(-c3ccccc3)[nH]c2c1,7,0,-6,0,0
O=C(Nc1ccc(O)cc1)c1c(O)c2c([nH]c1=O)CCCC2,.,.,15*,0,-3
Oc1ccc(Nc2nc3ccccc3nc2Nc2ccc(O)cc2)cc1,-32,-14,17*,-1,4
Cn1c(SCC(=O)Nc2cccc(S(=O)(=O)N3CCOCC3)c2)nnc1-c1ccncc1,7,1,1,0,-2
CN1CCN(NC(=O)COc2cccc(C(F)(F)F)c2)CC1,4,7,13*,0,0
CCOC(=O)N1CCN(C(C(=O)NC2CCCC2)c2cccc(OC)c2OC)CC1 (stereo unspecified),.,.,.,0,2
Cc1cc(F)ccc1-c1cc(C(=O)Nc2ccc(F)cc2)[nH]n1,.,.,.,0,3
C[C@H]1CN([C@@H](C)CO)S(=O)(=O)c2ccc(Br)cc2O[C@H]1CN(C)C(=O)c1cccnc1,.,.,.,0,0
COC(=O)[C@]12CCCCC=C1N(Cc1ccc3c(c1)OCO3)C(=O)[C@H](CC(=O)N1CCC(c3ccccc3)CC1)C2,.,.,.,0,-2
SMILES,proCasp7 act,procasp3 activ,NR3A LBD binder,aDG glyco up,MPTP inh
N#CCSc1nc(-c2ccccc2)c2cc(Cl)ccc2n1,-2,-13,18*,0,1
O=C(N/N=C/c1c[nH]c2c1ccc1ccccc12)c1ccc([N+](=O)[O-])cc1,1,2,39*,0,0
O=c1oc(-c2ccccc2[N+](=O)[O-])nc2ccccc12,1,2,1,0,0
COc1ccc(NC(=O)c2ccc(NCCCN3CCOCC3)c([N+](=O)[O-])c2)cc1,-1,-2,14*,1,-2
Cc1ccc(NC(=O)CN2C(=O)NC(Cc3ccccc3)C2=O)cc1 (stereo unspecified),4,-7,4,0,-2
CCOC(=O)c1ccc(NC(=S)Nc2ccc(Br)cc2N)cc1,-10,-3,23*,0,10
O=C(CSc1nc2ccc(NC(=O)CSc3nnnn3Cc3ccccc3)cc2s1)Nc1ccccc1,8,-2,17*,0,13
CCCN(CC(=O)Nc1ccccc1C)C(=O)c1cnc(C)cn1,.,.,3,0,-4
CCCc1c(C(=O)N/N=C/c2ccc(OCc3ccccc3)c(OC)c2)nnn1-c1nonc1N,4,2,12*,1,0
COc1ccc(NC(=O)c2ccc(N(C)S(C)(=O)=O)cc2)cc1OC,0,1,0,0,1
CC(=O)c1cccc(Nc2nc(-c3ccccc3)cs2)c1,-5,6,32*,0,0
CCCc1nn(CCc2ccccn2)c(N)c1CC,-1,-6,2,0,0
Cc1cccc(Nc2nnc(SCC(=O)c3ccc(O)cc3O)s2)c1,-6,0,33*,0,1
O=C1CC(SC(=Nc2ccccc2)Nc2ccccc2)C(=O)N1c1ccc(Cl)cc1 (stereo unspecified),3,-4,9,0,-11
COc1ccc(S(=O)(=O)NC(=O)C2(C)CCN2C(=O)C2(c3ccccc3)CC2)cc1 (stereo unspecified),.,.,.,0,-2
O=C(CN1CCCCCCC1)N/N=C/c1ccc(F)cc1F,0,-8,24*,0,-1
N#CC1=CC2CN(Cc3ccccc3)C1C1C(=O)N(c3ccccc3)C(=O)C21 (stereo unspecified),.,.,-3,0,0
CSc1nc2ccc(NC(=O)c3cccs3)cc2s1,10,6,20*,0,1
CN(C(=O)COC(=O)c1ccccc1Nc1ccccc1)c1c(N)n(Cc2ccccc2)c(=O)[nH]c1=O,2,-3,24*,0,-4
COc1ccc(C=NCCc2ccc(OC)c(OC)c2)cc1OC,.,.,.,0,1
Cc1ccc(S(=O)(=O)N2CCN(C(=O)CN3C(=O)CNC3=O)CC2)cc1,-6,5,1,0,-3
COc1ccccc1/C=N/NC(=O)c1cc2c(ccc3ccccc32)o1,-2,7,-1,0,0
NS(=O)(=O)c1cccc(NC(=O)COC(=O)c2cc(-c3ccc(Cl)cc3)nc3ccccc23)c1,8,4,34*,0,1
COc1cc(/C=C2/C(=N)N3C=CSC3=NC2=O)ccc1OCCCOc1ccccc1C,4,-1,18*,0,1
